Experimental data published in ChEMBL document CHEMBL3856286, “Halogenated naphthochalcones and structurally related naphthopyrazolines with antitumor activity” (Bioorg Med Chem Lett, 2016).
The source made the active and inactive calls. The rule behind the calls is not given here.

Legend:
P-gp (ABCB1) = P-gp (ABCB1) (Homo sapiens, UniProt P08183); test: Potency index, ratio of verapamil IC50 to compound IC50 for P-gp in human KB-V1/Vbl cells; type: cell-based; details: read-out: Ratio IC50
PANC-1 = test: (§1) Growth inhibition of human PANC1 cells after 72 hrs by MTT assay; type: functional, cell-based
[1] = as §1; type: functional, cell-based; details: PANC-1, 72 h
[2] = (§2) Growth inhibition of human KB-V1/Vbl cells after 72 hrs by MTT assay; type: functional
KB-V1/Vbl = test: as §2; type: functional
[3] = Cell cycle arrest in human HT-29 cells assessed as accumulation in G2/M phase at 15 uM after 24 hrs by propidium iodide staining based flow cytometry; type: functional
Summary of the method: (§3)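 HT-29 colon carcinoma cells treated 24 h with 15 µM compound or DMSO (control); propidium iodide staining, flow cytometry for cell-cycle phase distribution and sub-G1 fraction. Means ± SD of three independent experiments.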

HCT-116 = test: (§4) Growth inhibition of human HCT116 cells after 72 hrs by MTT assay; type: functional, cell-based
[4] = as §4; type: functional, cell-based; details: HCT-116, 72 h
[5] = (§5) Growth inhibition of human 518A2 cells after 72 hrs by MTT assay; type: functional, cell-based; details: 518A2, 72 h
518A2 [6] = test: as §5; type: functional, cell-based
[7] = Cell cycle arrest in human HT-29 cells assessed as decrease in G1 phase at 15 uM after 24 hrs by propidium iodide staining based flow cytometry; type: functional; summary of the method: as §3
518A2 [8] = test: Inhibition of tubulin polymerization in human 518A2 cells assessed as increase in detergent soluble tubulin heterodimers at 5 to 50 uM after 4 hrs by Western blot analysis; type: cell-based
Summary of the method: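 518A2 melanoma cells treated 4 h with a range of concentrations; detergent-insoluble (polymeric tubulin) lysate fraction separated by centrifugation, run on SDS–PAGE, immunoblotted for alpha-tubulin (55 kDa); densitometry from at least two independent experiments (mean ± SD).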

Sus scrofa = species: Sus scrofa; test: Inhibition of pig brain tubulin polymerization at 5 uM measured every 20 sec for 2 hrs by turbidimetric method
[9] = target: T1, Broad substrate specificity ATP-binding cassette transporter ABCG2 (Homo sapiens, UniProt Q9UNQ0); test: Inhibition of BCRP in human MCF7/Topo cells assessed as mitoxantrone accumulation preincubated for 10 mins followed by mitoxantrone addition measured after 30 mins by fluorescence assay; type: cell-based
T1 sequence (Q9UNQ0 whole entry): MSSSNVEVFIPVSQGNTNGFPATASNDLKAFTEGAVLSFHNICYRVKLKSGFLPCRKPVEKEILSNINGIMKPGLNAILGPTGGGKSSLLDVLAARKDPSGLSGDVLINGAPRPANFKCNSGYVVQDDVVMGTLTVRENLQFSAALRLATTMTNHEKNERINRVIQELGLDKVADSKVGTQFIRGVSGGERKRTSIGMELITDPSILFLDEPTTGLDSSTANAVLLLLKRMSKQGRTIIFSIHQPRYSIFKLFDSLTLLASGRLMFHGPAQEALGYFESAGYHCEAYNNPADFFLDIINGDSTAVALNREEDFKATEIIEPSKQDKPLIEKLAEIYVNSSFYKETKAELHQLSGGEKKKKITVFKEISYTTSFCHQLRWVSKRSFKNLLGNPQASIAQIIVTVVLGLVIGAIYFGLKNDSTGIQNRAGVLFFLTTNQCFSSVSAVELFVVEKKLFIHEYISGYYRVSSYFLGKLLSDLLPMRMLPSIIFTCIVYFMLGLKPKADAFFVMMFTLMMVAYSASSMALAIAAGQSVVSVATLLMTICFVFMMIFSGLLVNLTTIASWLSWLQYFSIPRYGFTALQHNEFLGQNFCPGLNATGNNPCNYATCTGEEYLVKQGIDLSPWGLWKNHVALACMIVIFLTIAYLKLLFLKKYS
Summary of the method: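 MCF-7/Topo breast cancer cells (BCRP-overexpressing) exposed to compounds at 0–100 µM, or fumitremorgin C 0.1–100 µM as reference inhibitor, for 30 min with mitoxantrone as fluorescent BCRP substrate. Mitoxantrone fluorescence taken as measure of inhibition; IC50 from dose–response curves; mean ± SD of three independent experiments.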

HT-29 = test: (§6) Growth inhibition of human HT-29 cells after 72 hrs by MTT assay; type: functional, cell-based
[10] = as §6; type: functional, cell-based; details: HT-29, 72 h
MCF7/Topo = test: (§7) Growth inhibition of human MCF7/Topo cells after 72 hrs by MTT assay; type: functional, cell-based
[11] = as §7; type: functional, cell-based
[12] = target: ATP-dependent translocase ABCB1 (Homo sapiens, UniProt P08183); test: Inhibition of P-gp in human KB-V1/Vbl cells assessed as calcein-AM accumulation preincubated for 15 mins followed by calcein-AM addition measured after 15 mins by fluorescence assay; type: cell-based
ATP-dependent translocase ABCB1, sequence (P08183 whole entry): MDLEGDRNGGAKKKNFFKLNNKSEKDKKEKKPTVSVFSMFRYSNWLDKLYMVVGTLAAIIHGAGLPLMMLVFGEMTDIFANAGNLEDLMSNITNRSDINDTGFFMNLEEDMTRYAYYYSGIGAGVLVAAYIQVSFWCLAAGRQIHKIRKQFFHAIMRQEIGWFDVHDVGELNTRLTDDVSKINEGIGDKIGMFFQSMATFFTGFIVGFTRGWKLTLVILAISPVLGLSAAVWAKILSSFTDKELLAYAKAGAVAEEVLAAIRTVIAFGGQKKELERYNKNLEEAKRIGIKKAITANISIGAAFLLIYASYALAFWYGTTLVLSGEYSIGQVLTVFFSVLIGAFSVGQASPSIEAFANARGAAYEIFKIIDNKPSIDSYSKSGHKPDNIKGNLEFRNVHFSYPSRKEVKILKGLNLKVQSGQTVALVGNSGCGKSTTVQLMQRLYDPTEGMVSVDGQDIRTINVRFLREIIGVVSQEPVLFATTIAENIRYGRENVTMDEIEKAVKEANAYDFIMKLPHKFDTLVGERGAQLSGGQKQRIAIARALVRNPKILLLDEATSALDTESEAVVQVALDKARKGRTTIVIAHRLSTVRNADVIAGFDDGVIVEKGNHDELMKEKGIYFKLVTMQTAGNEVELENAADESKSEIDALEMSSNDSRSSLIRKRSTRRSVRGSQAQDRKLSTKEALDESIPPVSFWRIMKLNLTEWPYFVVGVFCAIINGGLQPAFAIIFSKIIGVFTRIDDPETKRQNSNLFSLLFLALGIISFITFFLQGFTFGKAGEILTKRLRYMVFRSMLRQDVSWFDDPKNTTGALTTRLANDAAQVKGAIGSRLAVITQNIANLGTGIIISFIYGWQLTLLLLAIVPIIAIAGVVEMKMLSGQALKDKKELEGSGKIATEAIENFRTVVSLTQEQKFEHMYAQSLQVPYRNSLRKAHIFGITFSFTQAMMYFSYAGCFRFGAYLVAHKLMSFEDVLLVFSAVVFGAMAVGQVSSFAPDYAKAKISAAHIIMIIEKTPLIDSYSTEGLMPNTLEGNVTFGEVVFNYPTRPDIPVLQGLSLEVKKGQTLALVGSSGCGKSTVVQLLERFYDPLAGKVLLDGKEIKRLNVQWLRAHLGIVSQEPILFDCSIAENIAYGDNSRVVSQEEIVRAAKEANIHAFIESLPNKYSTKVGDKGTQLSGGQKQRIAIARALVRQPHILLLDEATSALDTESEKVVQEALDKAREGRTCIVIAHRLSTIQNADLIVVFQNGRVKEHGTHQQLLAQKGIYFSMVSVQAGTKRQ

518A2 [13] = test: Binding affinity to tubulin in human 518A2 cells assessed as effect on F-actin cytoskeleton by measuring increase in stress fibres at 5 uM after 24 hrs by phalloidin 488/DAPI staining based fluorescence microscopic analysis; type: cell-based
Summary of the method: (§8)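 518A2 melanoma cells treated 24 h at 10 µM or 5 µM; F-actin fluorescently stained and cytoskeletal organisation, including stress-fibre formation, compared with untreated controls by fluorescence microscopy.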

518A2 [14] = test: Induction of apoptosis in human 518A2 cells assessed as DNA fragmentation at 25 uM after 24 hrs by TUNEL based flow cytometry; type: functional, cell-based
Summary of the method: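 518A2 melanoma cells treated 24 h; DNA fragmentation detected by TUNEL labelling and quantified by flow cytometry against untreated controls.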

518A2 [15] = test: Binding affinity to tubulin in human 518A2 cells assessed as effect on F-actin cytoskeleton by measuring increase in stress fibres at 10 uM after 24 hrs by phalloidin 488/DAPI staining based fluorescence microscopic analysis; type: cell-based; summary of the method: as §8
518A2 [16] = test: Induction of apoptosis in human 518A2 cells assessed as DNA ladder formation at 50 uM after 24 hrs by ethidium bromide staining based agarose gel electrophoresis; type: functional, cell-based

P-gp (ABCB1), sequence (P08183 whole entry): as above

| SMILES | selectivity ratio (P-gp (ABCB1)) | growth inhibition (GI) (PANC-1) | IC50 [1] | IC50 [2] | growth inhibition (GI) (KB-V1/Vbl) | Activity [3] | growth inhibition (GI) (HCT-116) | IC50 [4] | IC50 [5] | growth inhibition (GI) (518A2 [6]) | Activity [7] | inhibition (518A2 [8]) | inhibition (Sus scrofa) | IC50 [9] | growth inhibition (GI) (HT-29) | IC50 [10] | growth inhibition (GI) (MCF7/Topo) | IC50 [11] | IC50 [12] | other results |
| --- | --- | --- | --- | --- | --- | --- | --- | --- | --- | --- | --- | --- | --- | --- | --- | --- | --- | --- | --- | --- |
| COc1cc(C2CC(c3ccc4ccccc4c3)=NN2C(C)=O)cc(I)c1OC (configuration not stated) | 4 to 5 | Dose-dependent effect | 1.1 µM | 1.9 µM | Dose-dependent effect | Active | Dose-dependent effect | 1.6 µM | 3.8 µM | Dose-dependent effect | Active | Active | Active | 7.1 µM | Dose-dependent effect | 2.3 µM | Dose-dependent effect | 2.5 µM | 16.3 µM |  |
| COc1cc(/C=C/C(=O)c2ccc3ccccc3c2)cc(Br)c1OC |  | Dose-dependent effect | 9.3 µM | 10.5 µM | Dose-dependent effect | Active | Dose-dependent effect | 11.2 µM | 20.2 µM | Dose-dependent effect | Active |  |  | 4.9 µM | Dose-dependent effect | 22.8 µM | Dose-dependent effect | 2.3 µM | > 500 µM |  |
| COc1cc(C2CC(c3ccc4ccccc4c3)=NN2C(C)=O)cc(Cl)c1OC (configuration not stated) | 4 to 5 | Dose-dependent effect | 3.1 µM | 4.7 µM | Dose-dependent effect | Active | Dose-dependent effect | 3.8 µM | 4.6 µM | Dose-dependent effect | Active | Active | Active | 7.4 µM | Dose-dependent effect | 3.5 µM | Dose-dependent effect | 2.1 µM | 12.1 µM | Activity (518A2 [13]): Active |
| COc1cc(C2CC(c3ccc4ccccc4c3)=NN2C(C)=O)cc(Br)c1OC (configuration not stated) | 4 to 5 | Dose-dependent effect | 1.5 µM | 2.2 µM | Dose-dependent effect | Active | Dose-dependent effect | 2.7 µM | 3.8 µM | Dose-dependent effect | Active |  |  | 8.9 µM | Dose-dependent effect | 2.5 µM | Dose-dependent effect | 2.6 µM | 12.6 µM |  |
| COc1cc(/C=C/C(=O)c2ccc3ccccc3c2)cc(I)c1OC |  | Dose-dependent effect | 10.4 µM | 16.5 µM | Dose-dependent effect | Active | Dose-dependent effect | 14.4 µM | 18.1 µM | Dose-dependent effect | Active | Active | Active | 7.8 µM | Dose-dependent effect | 13.3 µM | Dose-dependent effect | 1.3 µM | > 500 µM |  |
| COc1ccc2c3c([nH]c2c1)[C@H](C=C(C)C)N1C(=O)[C@@H]2CCCN2C(=O)[C@@H]1C3 [FUMITREMORGIN] |  |  |  |  |  |  |  |  |  |  |  |  |  | 0.96 µM |  |  |  |  |  |  |
| COc1cc(/C=C/C(=O)c2ccc3ccccc3c2)cc(Cl)c1OC |  | Dose-dependent effect | 10.3 µM | 13.1 µM | Dose-dependent effect | Active | Dose-dependent effect | 12.9 µM | 16.4 µM | Dose-dependent effect | Active | Active | Active | 8.7 µM | Dose-dependent effect | 23.9 µM | Dose-dependent effect | 1.5 µM | > 500 µM | Activity (518A2 [14]): Active; Activity (518A2 [15]): Active; Activity (518A2 [16]): Active |
| COc1cc(/C=C/C(=O)c2ccc3ccccc3c2)cc(OC)c1OC | 4 to 5 | Dose-dependent effect | 13.3 µM | 13.9 µM | Dose-dependent effect | Active | Dose-dependent effect | 13.7 µM | 22.9 µM | Dose-dependent effect | Active |  |  | 2.4 µM | Dose-dependent effect | 28.1 µM | Dose-dependent effect | 5.6 µM | 13 µM | Activity (518A2 [14]): Active; Activity (518A2 [15]): Active; Activity (518A2 [16]): Active |
